Measurements from ChEMBL document CHEMBL4689842, “EUbOPEN Chemogenomics Library wave 1” (2021).

Test system: HEK-293T
Test: Multiplex assay against HEK293T;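 as to Population Tubulin-Different-Phenotype (%): share of the cells with healthy nuclei that show this phenotype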
Format: toxicity, cell-based
Conditions: human
Outline: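 Tubulin, mitochondrial-mass and membrane-permeability phenotypes are per cents of healthy-nucleus cells. Cells were gated by CellPathfinder machine learning into Hoechst high-intensity objects or normal cells, normal cells into healthy, pyknosed or fragmented nuclei, and pyknosed cells into mitotic or apoptotic. Before that, live cells stained at seeding with Hoechst33342, BioTracker Green Microtubule Cytoskeleton Dye, MitoTracker Red and Annexin V Alexa Fluor 680 were imaged on a CQ1 microscope at 37°C and 5% CO2 after compound addition.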

[1] = 12 h, 1 µM, compound concentration 1 uM, replicate 1
[2] = 12 h, 1 µM, compound concentration 1 uM, replicate 2
[3] = 12 h, 10 µM, compound concentration 10 uM, replicate 1
[4] = 12 h, 10 µM, compound concentration 10 uM, replicate 2
[5] = 24 h, 1 µM, compound concentration 1 uM, replicate 1
[6] = 24 h, 1 µM, compound concentration 1 uM, replicate 2
[7] = 24 h, 10 µM, compound concentration 10 uM, replicate 1
[8] = 24 h, 10 µM, compound concentration 10 uM, replicate 2
[9] = 48 h, 1 µM, compound concentration 1 uM, replicate 1
[10] = 48 h, 1 µM, compound concentration 1 uM, replicate 2
[11] = 48 h, 10 µM, compound concentration 10 uM, replicate 1
[12] = 48 h, 10 µM, compound concentration 10 uM, replicate 2

CC(=O)c1cc(-c2cc(C(=O)NC3CC3)ccc2C)c2ncccn12
Population Apoptotic (%) [1]: 51% | Population Fragmented Nuclei (%) [1]: 11% | Population Healthy Nuclei (%) [1]: 27% | Population Hoechst High Intensity Objects (%) [1]: 12% | Population Membrane Permeable-Phenotype (%) [1]: 3% | Population Mitochondria Different-Phenotype (%) [1]: 59% | Population Mitotic Cells (%) [1]: 48% | Population Normal (%) [1]: 87% | Population Pyknosed Nuclei (%) [1]: 61% | Population Tubulin-Different-Phenotype (%) [1]: 36% | Total Cell Count [1]: 275 | Population Apoptotic (%) [2]: 16% | Population Fragmented Nuclei (%) [2]: 1% | Population Healthy Nuclei (%) [2]: 48% | Population Hoechst High Intensity Objects (%) [2]: 3% | Population Membrane Permeable-Phenotype (%) [2]: 5% | Population Mitochondria Different-Phenotype (%) [2]: 17% | Population Mitotic Cells (%) [2]: 83% | Population Normal (%) [2]: 96% | Population Pyknosed Nuclei (%) [2]: 49% | Population Tubulin-Different-Phenotype (%) [2]: 21% | Total Cell Count [2]: 271 | Population Apoptotic (%) [3]: 50% | Population Fragmented Nuclei (%) [3]: 12% | Population Healthy Nuclei (%) [3]: 29% | Population Hoechst High Intensity Objects (%) [3]: 15% | Population Membrane Permeable-Phenotype (%) [3]: 4% | Population Mitochondria Different-Phenotype (%) [3]: 81% | Population Mitotic Cells (%) [3]: 49% | Population Normal (%) [3]: 84% | Population Pyknosed Nuclei (%) [3]: 58% | Population Tubulin-Different-Phenotype (%) [3]: 39% | Total Cell Count [3]: 265 | Population Apoptotic (%) [4]: 22% | Population Fragmented Nuclei (%) [4]: 6% | Population Healthy Nuclei (%) [4]: 31% | Population Hoechst High Intensity Objects (%) [4]: 4% | Population Membrane Permeable-Phenotype (%) [4]: 5% | Population Mitochondria Different-Phenotype (%) [4]: 38% | Population Mitotic Cells (%) [4]: 77% | Population Normal (%) [4]: 95% | Population Pyknosed Nuclei (%) [4]: 62% | Population Tubulin-Different-Phenotype (%) [4]: 21% | Total Cell Count [4]: 199 | Population Apoptotic (%) [5]: 51% | Population Fragmented Nuclei (%) [5]: 15% | Population Healthy Nuclei (%) [5]: 31% | Population Hoechst High Intensity Objects (%) [5]: 13% | Population Membrane Permeable-Phenotype (%) [5]: 2% | Population Mitochondria Different-Phenotype (%) [5]: 42% | Population Mitotic Cells (%) [5]: 48% | Population Normal (%) [5]: 86% | Population Pyknosed Nuclei (%) [5]: 52% | Population Tubulin-Different-Phenotype (%) [5]: 26% | Total Cell Count [5]: 305 | Population Apoptotic (%) [6]: 10% | Population Fragmented Nuclei (%) [6]: 5% | Population Healthy Nuclei (%) [6]: 65% | Population Hoechst High Intensity Objects (%) [6]: 2% | Population Membrane Permeable-Phenotype (%) [6]: 1% | Population Mitochondria Different-Phenotype (%) [6]: 16% | Population Mitotic Cells (%) [6]: 89% | Population Normal (%) [6]: 97% | Population Pyknosed Nuclei (%) [6]: 29% | Population Tubulin-Different-Phenotype (%) [6]: 25% | Total Cell Count [6]: 349 | Population Apoptotic (%) [7]: 46% | Population Fragmented Nuclei (%) [7]: 18% | Population Healthy Nuclei (%) [7]: 31% | Population Hoechst High Intensity Objects (%) [7]: 17% | Population Membrane Permeable-Phenotype (%) [7]: 0% | Population Mitochondria Different-Phenotype (%) [7]: 76% | Population Mitotic Cells (%) [7]: 53% | Population Normal (%) [7]: 82% | Population Pyknosed Nuclei (%) [7]: 49% | Population Tubulin-Different-Phenotype (%) [7]: 38% | Total Cell Count [7]: 280 | Population Apoptotic (%) [8]: 28% | Population Fragmented Nuclei (%) [8]: 7% | Population Healthy Nuclei (%) [8]: 51% | Population Hoechst High Intensity Objects (%) [8]: 3% | Population Membrane Permeable-Phenotype (%) [8]: 4% | Population Mitochondria Different-Phenotype (%) [8]: 33% | Population Mitotic Cells (%) [8]: 71% | Population Normal (%) [8]: 96% | Population Pyknosed Nuclei (%) [8]: 41% | Population Tubulin-Different-Phenotype (%) [8]: 30% | Total Cell Count [8]: 233 | Population Apoptotic (%) [9]: 44% | Population Fragmented Nuclei (%) [9]: 15% | Population Healthy Nuclei (%) [9]: 43% | Population Hoechst High Intensity Objects (%) [9]: 14% | Population Membrane Permeable-Phenotype (%) [9]: 10% | Population Mitochondria Different-Phenotype (%) [9]: 22% | Population Mitotic Cells (%) [9]: 55% | Population Normal (%) [9]: 85% | Population Pyknosed Nuclei (%) [9]: 41% | Population Tubulin-Different-Phenotype (%) [9]: 28% | Total Cell Count [9]: 343 | Population Apoptotic (%) [10]: 8% | Population Fragmented Nuclei (%) [10]: 6% | Population Healthy Nuclei (%) [10]: 78% | Population Hoechst High Intensity Objects (%) [10]: 4% | Population Membrane Permeable-Phenotype (%) [10]: 4% | Population Mitochondria Different-Phenotype (%) [10]: 6% | Population Mitotic Cells (%) [10]: 91% | Population Normal (%) [10]: 95% | Population Pyknosed Nuclei (%) [10]: 14% | Population Tubulin-Different-Phenotype (%) [10]: 21% | Total Cell Count [10]: 595 | Population Apoptotic (%) [11]: 57% | Population Fragmented Nuclei (%) [11]: 24% | Population Healthy Nuclei (%) [11]: 24% | Population Hoechst High Intensity Objects (%) [11]: 17% | Population Membrane Permeable-Phenotype (%) [11]: 1% | Population Mitochondria Different-Phenotype (%) [11]: 63% | Population Mitotic Cells (%) [11]: 42% | Population Normal (%) [11]: 82% | Population Pyknosed Nuclei (%) [11]: 51% | Population Tubulin-Different-Phenotype (%) [11]: 36% | Total Cell Count [11]: 280 | Population Apoptotic (%) [12]: 17% | Population Fragmented Nuclei (%) [12]: 6% | Population Healthy Nuclei (%) [12]: 58% | Population Hoechst High Intensity Objects (%) [12]: 3% | Population Membrane Permeable-Phenotype (%) [12]: 5% | Population Mitochondria Different-Phenotype (%) [12]: 29% | Population Mitotic Cells (%) [12]: 82% | Population Normal (%) [12]: 96% | Population Pyknosed Nuclei (%) [12]: 35% | Total Cell Count [12]: 284
